According to the M2OR odorant receptor database:
Positions count from the first letter of the chain named.

Experiments:
Conditions in all cases: stereoisomer not certain
OR8D2 (Homo sapiens) = biological target: T1, OR8D2 (Homo sapiens) (UniProt Q9GZM6)
T1 sequence (whole entry): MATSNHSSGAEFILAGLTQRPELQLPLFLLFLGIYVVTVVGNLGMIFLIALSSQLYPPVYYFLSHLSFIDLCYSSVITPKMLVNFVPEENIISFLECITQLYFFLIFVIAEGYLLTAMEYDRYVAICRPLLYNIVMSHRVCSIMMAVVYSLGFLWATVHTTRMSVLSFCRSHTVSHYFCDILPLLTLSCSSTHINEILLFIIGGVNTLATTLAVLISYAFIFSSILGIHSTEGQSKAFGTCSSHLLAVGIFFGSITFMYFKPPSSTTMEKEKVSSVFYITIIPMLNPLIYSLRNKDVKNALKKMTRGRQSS
Outline: (§1)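 Each entry records the cell line, G-protein, co-transfected protein and tags used. Methods varied with the source, often transient luciferase assays in mammalian cell lines. A receptor–molecule pair is called responsive (active) if the original authors judged its signal statistically different from baseline and non-responsive (inactive) otherwise.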

OR8D4 (Homo sapiens) = biological target: T2, OR8D4 (Homo sapiens) (UniProt Q8NGM9)
T2 sequence (whole entry): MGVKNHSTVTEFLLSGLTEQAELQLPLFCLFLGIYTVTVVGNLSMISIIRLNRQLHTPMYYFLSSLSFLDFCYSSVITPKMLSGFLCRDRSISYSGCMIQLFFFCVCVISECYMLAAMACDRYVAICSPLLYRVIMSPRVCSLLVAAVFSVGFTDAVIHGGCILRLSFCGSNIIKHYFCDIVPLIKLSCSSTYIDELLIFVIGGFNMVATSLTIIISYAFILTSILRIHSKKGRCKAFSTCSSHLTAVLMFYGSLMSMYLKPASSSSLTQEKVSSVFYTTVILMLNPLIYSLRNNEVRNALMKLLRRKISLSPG
Outline: as §1

OR8D4 C120Y R133K = system: T3, OR8D4 C120Y R133K
T3 sequence (whole entry): T2 sequence (whole entry) with C120Y, R133K
Outline: as §1

OR8G1 (Homo sapiens) = biological target: T4, OR8G1 (Homo sapiens) (UniProt Q15617)
T4 sequence (whole entry): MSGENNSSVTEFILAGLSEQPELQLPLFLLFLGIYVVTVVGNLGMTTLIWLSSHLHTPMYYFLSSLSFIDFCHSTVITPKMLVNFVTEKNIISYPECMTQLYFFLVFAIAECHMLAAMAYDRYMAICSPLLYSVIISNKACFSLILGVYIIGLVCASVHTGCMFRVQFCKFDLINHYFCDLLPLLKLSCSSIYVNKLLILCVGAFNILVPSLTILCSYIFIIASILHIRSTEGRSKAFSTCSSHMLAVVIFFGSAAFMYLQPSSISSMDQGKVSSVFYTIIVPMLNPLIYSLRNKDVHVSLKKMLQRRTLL
Outline: as §1

OR8G5 (Homo sapiens) = biological target: T5, OR8G5 (Homo sapiens) (UniProt Q8NG78)
T5 sequence (whole entry): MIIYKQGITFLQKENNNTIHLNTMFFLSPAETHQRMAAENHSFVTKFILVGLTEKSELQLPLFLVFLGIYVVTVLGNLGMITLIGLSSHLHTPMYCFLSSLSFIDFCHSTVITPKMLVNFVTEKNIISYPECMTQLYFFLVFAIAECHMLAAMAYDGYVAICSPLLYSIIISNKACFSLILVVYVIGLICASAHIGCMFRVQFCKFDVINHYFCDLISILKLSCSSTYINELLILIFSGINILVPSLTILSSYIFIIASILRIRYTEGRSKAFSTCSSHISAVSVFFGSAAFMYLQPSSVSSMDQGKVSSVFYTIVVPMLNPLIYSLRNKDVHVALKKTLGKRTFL
Outline: as §1

OR8H1 (Homo sapiens) = biological target: T6, OR8H1 (Homo sapiens) (UniProt Q8NGG4)
T6 sequence (whole entry): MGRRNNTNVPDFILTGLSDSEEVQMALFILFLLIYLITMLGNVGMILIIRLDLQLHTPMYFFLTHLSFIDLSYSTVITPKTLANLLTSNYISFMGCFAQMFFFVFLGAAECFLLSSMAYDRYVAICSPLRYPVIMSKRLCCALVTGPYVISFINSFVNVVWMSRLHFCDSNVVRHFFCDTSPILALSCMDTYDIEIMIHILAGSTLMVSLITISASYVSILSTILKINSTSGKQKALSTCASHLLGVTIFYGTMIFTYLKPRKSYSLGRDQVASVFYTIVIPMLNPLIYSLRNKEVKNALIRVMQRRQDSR
Outline: as §1

OR8H2 (Homo sapiens) = biological target: T7, OR8H2 (Homo sapiens) (UniProt Q8N162)
T7 sequence (whole entry): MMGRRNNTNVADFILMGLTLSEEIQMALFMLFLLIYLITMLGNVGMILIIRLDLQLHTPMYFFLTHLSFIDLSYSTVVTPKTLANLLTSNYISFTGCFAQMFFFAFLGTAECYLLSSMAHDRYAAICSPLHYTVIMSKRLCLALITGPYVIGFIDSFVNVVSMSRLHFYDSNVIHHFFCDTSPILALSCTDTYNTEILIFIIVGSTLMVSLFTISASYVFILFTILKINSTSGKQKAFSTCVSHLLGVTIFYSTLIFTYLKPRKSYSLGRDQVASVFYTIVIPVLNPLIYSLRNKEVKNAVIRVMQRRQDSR
Outline: as §1

OR8H2 H120Y Y169C V284M = system: T8, OR8H2 H120Y Y169C V284M
T8 sequence (whole entry): T7 sequence (whole entry) with H120Y, Y169C, V284M
Outline: as §1

OR8H3 (Homo sapiens) = biological target: T9, OR8H3 (Homo sapiens) (UniProt Q8N146)
T9 sequence (whole entry): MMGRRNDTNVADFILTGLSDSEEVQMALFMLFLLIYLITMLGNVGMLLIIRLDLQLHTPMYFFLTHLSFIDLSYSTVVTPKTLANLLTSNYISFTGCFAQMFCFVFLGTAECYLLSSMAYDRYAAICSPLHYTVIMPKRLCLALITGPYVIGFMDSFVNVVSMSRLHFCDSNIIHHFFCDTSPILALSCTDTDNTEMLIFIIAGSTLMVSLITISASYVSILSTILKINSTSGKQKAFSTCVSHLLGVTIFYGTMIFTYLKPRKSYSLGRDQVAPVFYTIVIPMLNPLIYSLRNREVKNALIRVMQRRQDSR
Outline: as §1

OR8H3 = system: T10, OR8H3
T10 sequence (whole entry): T9 sequence (whole entry) with P137S
Outline: as §1

OR8I2 (Homo sapiens) = biological target: T11, OR8I2 (Homo sapiens) (UniProt Q8N0Y5)
T11 sequence (whole entry): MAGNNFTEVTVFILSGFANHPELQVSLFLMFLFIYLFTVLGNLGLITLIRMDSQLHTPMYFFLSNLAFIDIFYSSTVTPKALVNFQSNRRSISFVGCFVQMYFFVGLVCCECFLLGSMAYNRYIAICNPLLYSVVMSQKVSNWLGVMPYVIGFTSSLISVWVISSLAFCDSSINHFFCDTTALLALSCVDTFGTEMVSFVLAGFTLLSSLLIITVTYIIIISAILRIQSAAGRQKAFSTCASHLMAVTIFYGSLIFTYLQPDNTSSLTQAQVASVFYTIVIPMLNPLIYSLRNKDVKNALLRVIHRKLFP
Outline: as §1

OR8J1 (Homo sapiens) = biological target: T12, OR8J1 (Homo sapiens) (UniProt Q8NGP2)
T12 sequence (whole entry): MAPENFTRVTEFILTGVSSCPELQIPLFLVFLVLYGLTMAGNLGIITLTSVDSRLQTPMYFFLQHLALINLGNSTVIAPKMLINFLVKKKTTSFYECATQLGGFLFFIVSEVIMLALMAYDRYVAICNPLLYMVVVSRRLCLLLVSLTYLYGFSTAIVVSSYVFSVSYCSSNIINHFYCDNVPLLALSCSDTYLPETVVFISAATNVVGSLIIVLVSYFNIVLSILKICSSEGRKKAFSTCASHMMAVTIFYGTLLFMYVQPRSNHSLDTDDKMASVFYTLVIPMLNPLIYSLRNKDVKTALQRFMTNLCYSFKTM
Outline: as §1

OR8J1 = system: T13, OR8J1
T13 sequence (whole entry): T12 sequence (whole entry) with Y120C
Outline: as §1

OR8J3 (Homo sapiens) = biological target: T14, OR8J3 (Homo sapiens) (UniProt Q8NGG0)
T14 sequence (whole entry): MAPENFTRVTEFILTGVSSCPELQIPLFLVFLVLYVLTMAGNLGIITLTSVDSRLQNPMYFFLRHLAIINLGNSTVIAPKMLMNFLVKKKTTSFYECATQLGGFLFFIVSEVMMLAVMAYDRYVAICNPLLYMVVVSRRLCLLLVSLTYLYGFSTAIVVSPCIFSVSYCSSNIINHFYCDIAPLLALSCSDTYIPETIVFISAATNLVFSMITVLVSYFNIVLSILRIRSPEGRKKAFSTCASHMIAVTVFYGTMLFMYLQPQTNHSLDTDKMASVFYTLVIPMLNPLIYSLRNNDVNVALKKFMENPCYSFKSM
Outline: as §1

OR8J3 E4V = system: T15, OR8J3 E4V
T15 sequence (whole entry): T14 sequence (whole entry) with E4V
Outline: as §1

OR8K1 (Homo sapiens) = biological target: T16, OR8K1 (Homo sapiens) (UniProt Q8NGG5)
T16 sequence (whole entry): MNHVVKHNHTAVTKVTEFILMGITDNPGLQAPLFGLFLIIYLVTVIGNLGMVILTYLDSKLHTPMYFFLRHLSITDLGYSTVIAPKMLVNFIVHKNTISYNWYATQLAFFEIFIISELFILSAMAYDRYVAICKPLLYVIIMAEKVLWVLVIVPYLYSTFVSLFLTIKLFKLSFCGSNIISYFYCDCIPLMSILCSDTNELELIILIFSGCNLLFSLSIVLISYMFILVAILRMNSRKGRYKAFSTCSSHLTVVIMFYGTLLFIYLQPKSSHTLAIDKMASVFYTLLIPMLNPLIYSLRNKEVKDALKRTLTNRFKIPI
Outline: as §1

OR8K3 (Homo sapiens) = biological target: T17, OR8K3 (Homo sapiens) (UniProt Q8NH51)
T17 sequence (whole entry): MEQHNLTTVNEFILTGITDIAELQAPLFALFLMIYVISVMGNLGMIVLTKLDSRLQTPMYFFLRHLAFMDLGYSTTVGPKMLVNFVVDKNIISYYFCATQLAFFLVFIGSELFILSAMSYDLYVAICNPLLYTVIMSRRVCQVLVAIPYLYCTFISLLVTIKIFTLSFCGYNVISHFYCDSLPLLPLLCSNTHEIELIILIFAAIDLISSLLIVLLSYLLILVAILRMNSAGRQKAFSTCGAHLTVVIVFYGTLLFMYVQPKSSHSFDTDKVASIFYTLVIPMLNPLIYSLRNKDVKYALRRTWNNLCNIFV
Outline: as §1

OR8K5 (Homo sapiens) = biological target: T18, OR8K5 (Homo sapiens) (UniProt Q8NH50)
T18 sequence (whole entry): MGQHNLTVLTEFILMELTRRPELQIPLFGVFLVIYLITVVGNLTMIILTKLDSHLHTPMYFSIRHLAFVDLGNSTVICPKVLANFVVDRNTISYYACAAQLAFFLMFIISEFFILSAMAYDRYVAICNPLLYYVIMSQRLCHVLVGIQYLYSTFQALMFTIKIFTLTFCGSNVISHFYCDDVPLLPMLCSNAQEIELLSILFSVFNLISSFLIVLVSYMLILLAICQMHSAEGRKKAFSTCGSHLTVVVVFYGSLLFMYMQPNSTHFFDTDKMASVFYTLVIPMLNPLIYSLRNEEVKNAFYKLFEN
Outline: as §1

OR8S1 (Homo sapiens) = biological target: T19, OR8S1 (Homo sapiens) (UniProt Q8NH09)
T19 sequence (whole entry): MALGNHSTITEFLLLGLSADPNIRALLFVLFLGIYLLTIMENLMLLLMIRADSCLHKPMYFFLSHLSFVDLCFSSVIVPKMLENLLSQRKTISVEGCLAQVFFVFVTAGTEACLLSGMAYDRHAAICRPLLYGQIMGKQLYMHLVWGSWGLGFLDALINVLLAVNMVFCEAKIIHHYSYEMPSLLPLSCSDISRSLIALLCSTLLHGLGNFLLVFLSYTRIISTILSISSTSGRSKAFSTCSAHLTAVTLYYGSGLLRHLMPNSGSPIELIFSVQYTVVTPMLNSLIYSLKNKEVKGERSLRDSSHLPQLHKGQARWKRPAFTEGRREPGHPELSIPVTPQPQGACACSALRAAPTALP
Outline: as §1

Measured: odorant receptor agonist call

Cc1cnc(C)c(C)n1
inactive: all assays above

CCCCCC(S)C(C)CO (configuration not stated)
not listed: OR8D4 C120Y R133K | OR8H2 H120Y Y169C V284M | OR8H3 | OR8J1 | OR8J3 E4V
inactive: all other assays above

CC1=C(O)C(=O)OC1C (configuration not stated)
inactive: all assays above

O=C1CCOc2ccccc21
inactive: OR8K5 (Homo sapiens)

CCC1OC(C)=C(O)C1=O (configuration not stated)
inactive: all assays above
